Neddylation inh – inhibitors of human cullin neddylation | P61081+Q13564 | TR-FRET cullin neddylation, biochemical | calls only at 25 µM | 360,000 compounds, 0.58% hits; in the data active = inhibition above about 36%
MT1-MMP act inh – MT1-MMP (human) activation inhibition; P50281; HT1080 RFP-PRO-GFP cells, GFP/RFP ratio fluorescence, overnight; percent of plate control window, DMSO zero; GFP/RFP ratio change, % at 20 µM; 360,000 compounds, 0.061% hits;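 active = GFP/RFP ratio change of at least 30% with cell ATP level not reduced by more than half and red fluorescence within 50% of control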
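Material – HT1080 RFP-PRO-GFP cells · Control set – DMSO wells and RFP-L50D-GFP cells · Incubation – overnight cell settling, then overnight compound exposure, 37 °C, 5% CO2 · Compound dosing – single-point 20 µM compound, 1% DMSO · Read-out – GFP/RFP fluorescence ratio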
SKN-1 inh – blocks SKN-1 activity in C. elegans | C. elegans VP596 Pgst-4::GFP/RFP ratio, acrylamide-induced, 24 h | inhibition, % at 21.8 µM | 360,000 compounds, 0.49% hits | AID 624304;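 active = interference check ratio from 0.5 to 1.5 plus GFP to RFP signal ratio inhibition reaching or exceeding a fixed threshold, cut at about 30% in these data, passing the limit was not always enough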
Tn7 DDE FP – inhibitors of Tn7 peptide binding to human fibrin DD(E). FP displacement of FITC-Tn7 peptide from fibrin DD(E); 0% = median of compound wells per plate. inhibition, % at 8.3 µM. 370,000 compounds, 0.13% hits. AID 720508;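 active = inhibition above the mean of compounds falling within the control limits plus 3 SD of them, cut at about 14% in these data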;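 also: 0% = plate median of compound wells and 100% = 10 µM Aha-Tn7 peptide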
Target sequence (P02675 whole entry, looked up): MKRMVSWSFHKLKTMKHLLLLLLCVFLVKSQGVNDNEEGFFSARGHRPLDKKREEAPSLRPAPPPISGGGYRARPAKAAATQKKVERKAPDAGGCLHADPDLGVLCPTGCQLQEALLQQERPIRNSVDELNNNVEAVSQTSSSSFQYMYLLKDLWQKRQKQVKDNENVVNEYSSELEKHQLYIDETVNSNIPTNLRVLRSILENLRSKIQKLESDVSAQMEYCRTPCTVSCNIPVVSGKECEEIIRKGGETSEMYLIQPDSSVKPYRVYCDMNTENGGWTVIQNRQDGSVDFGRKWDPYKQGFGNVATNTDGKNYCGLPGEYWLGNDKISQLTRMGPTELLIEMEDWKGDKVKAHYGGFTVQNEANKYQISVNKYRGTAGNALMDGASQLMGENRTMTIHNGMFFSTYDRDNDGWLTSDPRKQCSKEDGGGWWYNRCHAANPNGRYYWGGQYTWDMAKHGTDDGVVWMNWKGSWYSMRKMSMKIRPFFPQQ
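Assay system: human fibrin DD(E). Input: DD(E) 2 µM final. Medium: Tris buffer with calcium and detergent, pH 7.8. Compound dosing: single point at 8.3 µM. Timing: 10 min plus 3 h, room temperature. Technique: fluorescence polarization of the labelled Tn7 tracer. Read-out: percent inhibition. Replicates: singlicate testing.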
Tn6 DDE FP – DD(E)-Tn6 binding inhibition, primary FP screen | Fibrin DD(E) TRITC-Tn6 fluorescence polarization displacement | inhibition, % at 8.3 µM | 370,000 compounds, 0.21% hits | AID 720509;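 active = inhibition above a per-campaign cutoff: mean of compounds within control limits plus 3 SD, cut at about 15% in these data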;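 also: 0% = median of all compound wells on the plate and 100% = blocking peptide control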
proKLK7 act – proKLK7 (human) activation, primary screen; 370,000 compounds, 0.9% hits; purified proKLK7, EDANS-DABCYL substrate fluorescence; 100% is mature enzyme control, 0% vehicle; activation, % at 7 µM;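 active = activation above the mean of all tested compounds plus 3 SD, computed per campaign excluding outliers beyond control limits, cut at about 13% in these data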
KLK7 act conf – confirmation of human kallikrein-7 zymogen activators; shares compounds with proKLK7 act; purified proKLK7, EDANS-DABCYL substrate fluorescence; scaled: vehicle 0, mature enzyme 100; 3,200 compounds, 68% hits; activation, % at 7 µM;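 active = activation, as change over the incubation, above the mean of all tested compounds plus 3 SD, cut at about 13% in these data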
EDANS interfere – counter-screen for kallikrein-7 activators: EDANS-DABCYL optical interference; shares compounds with proKLK7 act; 3,200 compounds, 80% hits; EDANS-DABCYL substrate fluorescence interference, no enzyme, 4 h; solvent 0%, active enzyme control 100%; activation, % at 7 µM;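 active = activation above the all-compound mean plus 3 SD, ignoring values outside control-based bounds, cut at about 4.8% in these data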;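 also: value is the 4 h activation minus the activation read at time zero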
K7 EDANS ctr – counter-screen for kallikrein-7 activators: EDANS-DABCYL interference, dose response; shares compounds with proKLK7 act; EDANS-DABCYL peptide fluorescence interference, no enzyme; EC50, µM; 250 compounds, 20% hits; AID 720493;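 active = compounds that raise the fluorescence signal in this interference counterscreen, with EC50 at or below 10 µM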;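 also: intact quenched peptide substrate alone read at 355 nm excitation and 520 nm emission; signal is fluorescence gain from T0 to T4 after four hours at room temperature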
An asterisk follows results filed as active. This is a sample that favours compounds with a hit; in the whole collection about 2.2% have one here.

What do the screens show for `O=c1c2ccccc2oc2cc(NCCCn3ccnc3)ccc12`?
Neddylation inh: inactive; MT1-MMP act inh: 4; SKN-1 inh: 17; Tn7 DDE FP: 9; Tn6 DDE FP: -8; proKLK7 act: 63*; KLK7 act conf: 66*; EDANS interfere: 60*

How did Cc1cc(C(=O)OCC(=O)NC2CCS(=O)(=O)C2)c2ccccc2n1 (stereo not drawn) do in these assays?
Neddylation inh: inactive; MT1-MMP act inh: -2; SKN-1 inh: -3; Tn7 DDE FP: -1; Tn6 DDE FP: 8; proKLK7 act: -1

Results for O=C1c2ccccc2NC(c2ccc(F)cc2)N1Cc1ccco1 (stereo not drawn) ?
MT1-MMP act inh: 4; SKN-1 inh: -6; Tn7 DDE FP: 5; Tn6 DDE FP: 1; proKLK7 act: 15*; KLK7 act conf: 11; EDANS interfere: 19*

What do the screens show for `COc1ccc(S(=O)(=O)NCCc2cn3nc(C)c(C)nc3n2)cc1F`?
MT1-MMP act inh: -1; SKN-1 inh: 7; Tn7 DDE FP: 1; Tn6 DDE FP: 3; proKLK7 act: 20*; KLK7 act conf: 73*; EDANS interfere: 81*

What do the screens show for `Cc1cnc(-c2nnc(N(C)C(=O)C3CCCO3)s2)cn1` (stereo not drawn)?
Neddylation inh: inactive; MT1-MMP act inh: -3; SKN-1 inh: 4; Tn7 DDE FP: -5; Tn6 DDE FP: -7; proKLK7 act: 74*; KLK7 act conf: 114*; EDANS interfere: 108*

What do the screens show for `C=CCOc1ccc(/C=N/NC(=O)c2c(C)nc3ccc(Cl)cn23)cc1`?
Neddylation inh: inactive; MT1-MMP act inh: 0; SKN-1 inh: 16; Tn7 DDE FP: -1; Tn6 DDE FP: -3; proKLK7 act: 23*; KLK7 act conf: 348*; EDANS interfere: 333*

Results for COC(=O)/C=C(\C)NC(=O)c1ccc(F)cc1 ?
Neddylation inh: inactive; MT1-MMP act inh: 2; SKN-1 inh: 7; Tn7 DDE FP: 1; Tn6 DDE FP: 5; proKLK7 act: 0

What do the screens show for `CC(C(=O)NC1CCCCC1)N1C(=O)C2C3C=CC(C3)C2C1=O` (stereo not drawn)?
Neddylation inh: inactive; MT1-MMP act inh: 5; SKN-1 inh: -8; Tn7 DDE FP: -3; Tn6 DDE FP: -6; proKLK7 act: 0

What do the screens show for `CCOC(=O)c1nn(-c2ccccc2)c(C(=O)OCC)c1N`?
MT1-MMP act inh: 3; SKN-1 inh: 7; Tn7 DDE FP: -3; Tn6 DDE FP: -4; proKLK7 act: 18*; KLK7 act conf: 9; EDANS interfere: 11*

What do the screens show for `NS(=O)(=O)c1ccc2c(c1)C(=NO)c1cc(S(N)(=O)=O)ccc1-2`?
Neddylation inh: inactive; MT1-MMP act inh: 4; SKN-1 inh: 9; Tn7 DDE FP: -8; Tn6 DDE FP: 1; proKLK7 act: 5

What do the screens show for `COc1ccc(N=c2oc3cc(O)ccc3cc2C(=O)NCC2CCCO2)cc1` (stereo not drawn)?
MT1-MMP act inh: 10; SKN-1 inh: 5; Tn7 DDE FP: -6; Tn6 DDE FP: 0; proKLK7 act: 16*; KLK7 act conf: 8; EDANS interfere: 11*

Results for C=CCn1c(=N)c(C(=O)NCCCOC)cc2c(=O)n3cc(C)ccc3nc21 ?
Neddylation inh: inactive; MT1-MMP act inh: 3; SKN-1 inh: 12; Tn7 DDE FP: 7; Tn6 DDE FP: -8; proKLK7 act: 143*; KLK7 act conf: 58*; EDANS interfere: 62*

How did CCc1cc2c(COC(=O)CCNS(=O)(=O)c3cccc(C(F)(F)F)c3)cc(=O)oc2cc1O do in these assays?
MT1-MMP act inh: -3; SKN-1 inh: -15; Tn7 DDE FP: 1; Tn6 DDE FP: -11; proKLK7 act: 48*; KLK7 act conf: 56*; EDANS interfere: 57*

How did Cc1cc(=O)oc2c3c4c(cc12)OCCN4CCC3 do in these assays?
MT1-MMP act inh: -27; SKN-1 inh: 0; Tn7 DDE FP: -1; Tn6 DDE FP: -1; proKLK7 act: 70*; KLK7 act conf: 67*; EDANS interfere: 64*

How did COc1cc2c(cc1OC)CN(Cc1cc(=O)oc3cc(C)c(Cl)cc13)CC2 do in these assays?
Neddylation inh: inactive; MT1-MMP act inh: -6; SKN-1 inh: 12; Tn7 DDE FP: 0; Tn6 DDE FP: 0; proKLK7 act: 15*; KLK7 act conf: -8; EDANS interfere: -6

How did COc1ccc(S(=O)(=O)N2CCN(Cc3cc4c(cc3Br)OCCO4)CC2)cc1 do in these assays?
Neddylation inh: inactive; MT1-MMP act inh: 2; SKN-1 inh: -4; Tn7 DDE FP: 5; Tn6 DDE FP: 6; proKLK7 act: 0

What do the screens show for `COC(=O)C1=CN(Cc2ccc(OC)cc2)C=C(C(=O)OC)C1c1cc(OC)c(OC)c(OC)c1`?
MT1-MMP act inh: -5; SKN-1 inh: -10

How did O=C(CSc1ccccn1)N1CCc2ccccc21 do in these assays?
Neddylation inh: inactive; MT1-MMP act inh: 4; SKN-1 inh: -9; Tn7 DDE FP: 3; Tn6 DDE FP: 8; proKLK7 act: 0

Results for CCCN(Cc1ccccc1)C(=S)Nc1cccc(C(F)(F)F)c1 ?
Neddylation inh: inactive; MT1-MMP act inh: 0; SKN-1 inh: -7; Tn7 DDE FP: -3; Tn6 DDE FP: 1; proKLK7 act: 1

What do the screens show for `Cc1ccnc(NC(=S)NC(=O)c2cncc(Br)c2)c1`?
Neddylation inh: inactive; MT1-MMP act inh: 1; SKN-1 inh: 5; Tn7 DDE FP: 3; Tn6 DDE FP: 0; proKLK7 act: 13*; KLK7 act conf: 14*; EDANS interfere: 15*

How did O=C(COC(=O)c1ccc2ccccc2n1)c1ccccc1 do in these assays?
Neddylation inh: inactive; MT1-MMP act inh: 0; SKN-1 inh: -3; Tn7 DDE FP: -5; Tn6 DDE FP: 2; proKLK7 act: 0

What do the screens show for `CC(=O)NCC1CCCN(Cc2cn(-c3ccccc3F)nc2-c2cc(C)sc2C)C1` (stereo not drawn)?
Neddylation inh: inactive; MT1-MMP act inh: 2; SKN-1 inh: -7; Tn7 DDE FP: -5; Tn6 DDE FP: -2; proKLK7 act: 0

Screening data deposited in PubChem by several laboratories.
